Assay results from paper PMC6606825 (Journal of Ginseng Research, 2018).
Marks after values point to notes of the source that are not given here.

Assay: Pharmacokinetics of CK and its metabolite 20
Type: in vivo, healthy Chinese volunteers
How it was run: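 Healthy adults given one oral tablet dose fasting (overnight, or 10 h in a crossover food-effect arm); 30 subjects from the 100/200/400 mg groups were pooled with 24 from 200 mg fasting periods. Plasma was stored at −70°C, extracted with MTBE plus internal standards and assayed by LC-MS/MS. Cmax was observed and AUClast calculated by linear trapezoid, each divided by dose. The metabolite/parent ratio was also calculated. Genotyping used Sequenom MassARRAY, and log-transformed values were compared by one-way ANOVA.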

[1] = ABCG2 rs3114018 AA (first line), mean (SD)
[2] = ABCG2 rs3114018 AA (third line), mean (SD)

For `CC(C)=CCC[C@](C)(O[C@@H]1O[C@H](CO)[C@@H](O)[C@H](O)[C@H]1O)[C@H]1CC[C@]2(C)[C@@H]1[C@H](O)C[C@@H]1[C@@]3(C)CC[C@H](O)C(C)(C)[C@@H]3CC[C@]12C` [Ginsenoside compound K, 20-O-beta-D-glucopyranosyl-20(S)-protopanaxadiol], the “CK Cmax/D” value (ABCG2 rs2725248 CC, mean (SD)) was 4.46 (1.08), the “CK AUClast/D” value [1] was 25.71 (14.88) and the “CK Cmax/D” value [1] was 3.40 (1.60). The “CK AUClast/D” value [2] was 26.43 (22.97), the “CK Cmax/D” value [2] was 3.36 (2.54) and the “CK AUClast/D” value (ABCG2 rs3114018 CA, mean (SD)) was 30.74 (15.11). The “CK Cmax/D” value (ABCG2 rs3114018 CA, mean (SD)) was 4.02 (2.12), the “CK AUClast/D” value (ABCG2 rs6857600 CC, mean (SD)) was 29.60 (19.18) and the “CK Cmax/D” value (ABCG2 rs6857600 CC, mean (SD)) was 3.72 (2.28). For the same compound, the “CK AUClast/D” value (ABCG2 rs6857600 TC, mean (SD)) was 26.00 (7.52), the “CK Cmax/D” value (ABCG2 rs6857600 TC, mean (SD)) was 3.79 (1.18) and the “CK AUClast/D” value (ABCG2 rs6857600 TT, mean (SD)) was 16.47 (5.68). The “CK Cmax/D” value (ABCG2 rs6857600 TT, mean (SD)) was 2.37 (0.75), the “CK AUClast/D” value (ABCG2 rs12505410 GG, mean (SD)) was 36.50 (20.67) and the “CK Cmax/D” value (ABCG2 rs12505410 GG, mean (SD)) was 3.96 (1.91). The “CK AUClast/D” value (ABCG2 rs12505410 GT, mean (SD)) was 33.35 (21.92), the “CK Cmax/D” value (ABCG2 rs12505410 GT, mean (SD)) was 4.39 (2.76) and the “CK AUClast/D” value (ABCG2 rs12505410 TT, mean (SD)) was 22.29 (7.69). The “CK Cmax/D” value (ABCG2 rs12505410 TT, mean (SD)) was 3.00 (1.05), the “CK AUClast/D” value (ABCG2 rs17731799 GG, mean (SD)) was 25.71 (14.88) and the “CK Cmax/D” value (ABCG2 rs17731799 GG, mean (SD)) was 3.40 (1.60). For the same compound, the “CK AUClast/D” value (ABCG2 rs17731799 GT, mean (SD)) was 32.10 (14.45), the “CK Cmax/D” value (ABCG2 rs17731799 GT, mean (SD)) was 4.13 (1.88) and the “CK AUClast/D” value (ABCG2 rs17731799 TT, mean (SD)) was 26.40 (21.35). The “CK Cmax/D” value (ABCG2 rs17731799 TT, mean (SD)) was 3.47 (2.62), the “CK AUClast/D” value (CFTR rs213950 AG, mean (SD)) was 26.46 (20.44) and the “CK Cmax/D” value (CFTR rs213950 AG, mean (SD)) was 3.36 (2.54). The “CK AUClast/D” value (CFTR rs213950 GG, mean (SD)) was 31.13 (15.12), the “CK Cmax/D” value (CFTR rs213950 GG, mean (SD)) was 4.14 (1.85) and the “CK AUClast/D” value (CFTR rs213968 CC, mean (SD)) was 30.36 (14.71). For the same compound, the “CK Cmax/D” value (CFTR rs213968 CC, mean (SD)) was 4.14 (1.90), the “CK AUClast/D” value (CFTR rs213968 CT, mean (SD)) was 27.70 (20.72) and the “CK Cmax/D” value (CFTR rs213968 CT, mean (SD)) was 3.43 (2.53). For the same compound, the “CK AUClast/D” value (CFTR rs213968 TT, mean (SD)) was 28.15 (14.72), the “CK Cmax/D” value (CFTR rs213968 TT, mean (SD)) was 3.81 (1.64) and the “CK AUClast/D” value (CFTR rs213976 GG, mean (SD)) was 27.63 (17.53). The “CK Cmax/D” value (CFTR rs213976 GG, mean (SD)) was 3.62 (1.91), the “CK AUClast/D” value (CFTR rs213976 GT, mean (SD)) was 28.13 (20.65) and the “CK Cmax/D” value (CFTR rs213976 GT, mean (SD)) was 3.63 (2.58). For the same compound, the “CK AUClast/D” value (CFTR rs213976 TT, mean (SD)) was 29.55 (14.70), the “CK Cmax/D” value (CFTR rs213976 TT, mean (SD)) was 3.89 (1.85) and the “CK AUClast/D” value (CFTR rs1042077 GG, mean (SD)) was 28.15 (14.72). For the same compound, the “CK Cmax/D” value (CFTR rs1042077 GG, mean (SD)) was 3.81 (1.64), the “CK AUClast/D” value (CFTR rs1042077 GT, mean (SD)) was 27.96 (21.11) and the “CK Cmax/D” value (CFTR rs1042077 GT, mean (SD)) was 3.46 (2.58). The “CK AUClast/D” value (CFTR rs1042077 TT, mean (SD)) was 30.54 (15.14), the “CK Cmax/D” value (CFTR rs1042077 TT, mean (SD)) was 4.12 (1.95) and the “CK AUClast/D” value (CFTR rs2106155 AA, mean (SD)) was 25.97 (16.89). For the same compound, the “CK Cmax/D” value (CFTR rs2106155 AA, mean (SD)) was 3.41 (1.86), the “CK AUClast/D” value (CFTR rs2106155 CA, mean (SD)) was 31.04 (21.72) and the “CK Cmax/D” value (CFTR rs2106155 CA, mean (SD)) was 4.02 (2.69). For the same compound, the “CK AUClast/D” value (CFTR rs2106155 CC, mean (SD)) was 29.28 (14.69), the “CK Cmax/D” value (CFTR rs2106155 CC, mean (SD)) was 3.86 (1.85) and the “CK AUClast/D” value (CFTR rs2237726 CC, mean (SD)) was 29.76 (14.41). The “CK Cmax/D” value (CFTR rs2237726 CC, mean (SD)) was 3.89 (1.81), the “CK AUClast/D” value (CFTR rs2237726 CT, mean (SD)) was 26.16 (19.95) and the “CK Cmax/D” value (CFTR rs2237726 CT, mean (SD)) was 3.35 (2.25). The “CK AUClast/D” value (CFTR rs2237726 TT, mean (SD)) was 32.16 (19.24), the “CK Cmax/D” value (CFTR rs2237726 TT, mean (SD)) was 3.98 (2.20) and the “CK AUClast/D” value (CFTR rs4148711 AA, mean (SD)) was 28.15 (14.72). For the same compound, the “CK Cmax/D” value (CFTR rs4148711 AA, mean (SD)) was 3.81 (1.64), the “CK AUClast/D” value (CFTR rs4148711 AT, mean (SD)) was 27.70 (20.72) and the “CK Cmax/D” value (CFTR rs4148711 AT, mean (SD)) was 3.43 (2.53). For the same compound, the “CK AUClast/D” value (CFTR rs4148711 TT, mean (SD)) was 29.34 (14.49), the “CK Cmax/D” value (CFTR rs4148711 TT, mean (SD)) was 3.89 (1.63) and the “CK AUClast/D” value (NR1I2 rs1464602 AA, mean (SD)) was 28.65 (21.81). The “CK Cmax/D” value (NR1I2 rs1464602 AA, mean (SD)) was 3.54 (2.35), the “CK AUClast/D” value (NR1I2 rs1464602 AG, mean (SD)) was 33.46 (13.69) and the “CK Cmax/D” value (NR1I2 rs1464602 AG, mean (SD)) was 4.62 (2.09). The “CK AUClast/D” value (NR1I2 rs1464602 GG, mean (SD)) was 20.43 (9.71), the “CK Cmax/D” value (NR1I2 rs1464602 GG, mean (SD)) was 2.65 (1.27) and the “CK AUClast/D” value (NR1I2 rs1523127 AA, mean (SD)) was 29.24 (18.87). For the same compound, the “CK Cmax/D” value (NR1I2 rs1523127 AA, mean (SD)) was 3.82 (2.36), the “CK AUClast/D” value (NR1I2 rs1523127 CA, mean (SD)) was 27.08 (14.85) and the “CK Cmax/D” value (NR1I2 rs1523127 CA, mean (SD)) was 3.53 (1.71). For the same compound, the “CK AUClast/D” value (NR1I2 rs1523127 CC, n = 1) was 28.50 (−) ^2), the “CK Cmax/D” value (NR1I2 rs1523127 CC, n = 1) was 3.49 (−) ^2) and the “CK AUClast/D” value (NR1I2 rs2276707 CC, mean (SD)) was 25.30 (13.16). The “CK Cmax/D” value (NR1I2 rs2276707 CC, mean (SD)) was 3.46 (1.86), the “CK AUClast/D” value (NR1I2 rs2276707 CT, mean (SD)) was 30.38 (20.00) and the “CK Cmax/D” value (NR1I2 rs2276707 CT, mean (SD)) was 3.88 (2.41). For the same compound, the “CK AUClast/D” value (NR1I2 rs2276707 TT, mean (SD)) was 28.36 (15.79), the “CK Cmax/D” value (NR1I2 rs2276707 TT, mean (SD)) was 3.71 (1.90) and the “CK AUClast/D” value (NR1I2 rs2472682 AA, mean (SD)) was 21.56 (9.07). The “CK Cmax/D” value (NR1I2 rs2472682 AA, mean (SD)) was 2.87 (1.20), the “CK AUClast/D” value (NR1I2 rs2472682 CA, mean (SD)) was 34.34 (20.92) and the “CK Cmax/D” value (NR1I2 rs2472682 CA, mean (SD)) was 4.45 (2.60). The “CK AUClast/D” value (NR1I2 rs2472682 CC, mean (SD)) was 24.44 (13.14), the “CK Cmax/D” value (NR1I2 rs2472682 CC, mean (SD)) was 3.17 (1.39) and the “CK AUClast/D” value (NR1I2 rs6785049 AA, mean (SD)) was 22.20 (13.19). For the same compound, the “CK Cmax/D” value (NR1I2 rs6785049 AA, mean (SD)) was 2.88 (1.46), the “CK AUClast/D” value (NR1I2 rs6785049 AG, mean (SD)) was 32.86 (19.88) and the “CK Cmax/D” value (NR1I2 rs6785049 AG, mean (SD)) was 4.27 (2.46). For the same compound, the “CK AUClast/D” value (NR1I2 rs6785049 GG, mean (SD)) was 24.29 (12.99), the “CK Cmax/D” value (NR1I2 rs6785049 GG, mean (SD)) was 3.22 (1.69) and the “CK AUClast/D” value (NR1I2 rs7643645 AA, mean (SD)) was 26.64 (13.51). The “CK Cmax/D” value (NR1I2 rs7643645 AA, mean (SD)) was 3.76 (2.21), the “CK AUClast/D” value (NR1I2 rs7643645 AG, mean (SD)) was 27.63 (13.83) and the “CK Cmax/D” value (NR1I2 rs7643645 AG, mean (SD)) was 3.41 (1.51). The “CK AUClast/D” value (NR1I2 rs7643645 GG, mean (SD)) was 39.83 (34.46) and the “CK Cmax/D” value (NR1I2 rs7643645 GG, mean (SD)) was 5.06 (3.69).
